Tests used:
[1] = target: Cyclin-dependent kinase 2 (Homo sapiens, UniProt P24941); assay: Inhibition of CDK2
[2] = target: T1, Insulin-like growth factor 1 receptor (Homo sapiens, UniProt P08069); assay: Inhibition of IGF1R
[3] = target: T1, Insulin-like growth factor 1 receptor; assay: Inhibition of IGF1-induced autophosphorylation of human recombinant IGF1R expressed in mouse fibroblasts by high throughput assay
[4] = Volume of distribution at steady state in Beagle dog at 0.8 umol/kg, iv and 10 umol/kg, po; format: ADME, organism-based, Canis lupus familiaris; conditions: in vivo, read-out: Vdss
Method in brief: (§1)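 Values are means from two beagle dogs, one male and one female, each given an intravenous dose and an oral dose.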

[5] = Terminal half life in Han Wistar rat at 4 umol/kg, iv and 10 umol/kg, po; format: ADME, organism-based; conditions: in vivo, read-out: beta t1/2 (converted)
Method in brief: (§2)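 Male Han Wistar rats, each given an intravenous dose and a separate oral dose; parameters derived from the plasma concentration profiles.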

[6] = Oral bioavailability in Han Wistar rat at 10 umol/kg; format: ADME, organism-based; conditions: in vivo
[7] = target: Mitogen-activated protein kinase 9 (Homo sapiens) (UniProt P45984); assay: Inhibition of JNK2 at 1 uM
Insulin receptor [8] = target: T2, Insulin receptor (Homo sapiens, UniProt P06213); assay: Inhibition of insulin receptor
[9] = Intrinsic clearance in dog hepatocytes assessed per 10^6 cells; format: ADME, cell-based, Canis lupus familiaris, Liver, Hepatocyte
[10] = Volume of distribution at steady state in nude mouse at 4 umol/kg, iv and 10 umol/kg, po; format: ADME, organism-based; conditions: in vivo, read-out: Vdss
[11] = Plasma clearance in Beagle dog at 0.8 umol/kg, iv and 10 umol/kg, po; format: ADME, organism-based, Canis lupus familiaris; method in brief: as §1
[12] = Oral bioavailability in nude mouse at 10 umol/kg; format: ADME, organism-based; conditions: in vivo
[13] = target: T3, Mitogen-activated protein kinase 15 (Homo sapiens) (UniProt Q8TD08); assay: Inhibition of ERK8 at 1 uM
T3 sequence (whole entry): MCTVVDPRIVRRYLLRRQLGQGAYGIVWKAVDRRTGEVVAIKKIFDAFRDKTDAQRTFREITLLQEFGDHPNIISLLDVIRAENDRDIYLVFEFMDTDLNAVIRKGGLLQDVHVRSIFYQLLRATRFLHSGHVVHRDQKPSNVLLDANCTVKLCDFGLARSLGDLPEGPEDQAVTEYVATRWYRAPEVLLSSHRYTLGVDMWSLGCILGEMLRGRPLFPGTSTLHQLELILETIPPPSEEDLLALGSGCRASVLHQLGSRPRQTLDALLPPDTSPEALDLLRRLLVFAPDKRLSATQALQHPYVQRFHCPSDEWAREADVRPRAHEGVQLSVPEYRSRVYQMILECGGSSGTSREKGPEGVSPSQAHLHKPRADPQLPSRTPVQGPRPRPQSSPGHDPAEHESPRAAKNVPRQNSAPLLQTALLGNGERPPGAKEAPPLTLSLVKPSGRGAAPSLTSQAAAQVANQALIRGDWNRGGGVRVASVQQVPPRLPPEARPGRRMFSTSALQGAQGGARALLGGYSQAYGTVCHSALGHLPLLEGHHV

[14] = Volume of distribution at steady state in Han Wistar rat at 4 umol/kg, iv and 10 umol/kg, po; format: ADME, organism-based; conditions: in vivo, read-out: Vdss; method in brief: as §2
[15] = Terminal half life in nude mouse at 4 umol/kg, iv and 10 umol/kg, po; format: ADME, organism-based; conditions: in vivo, read-out: beta t1/2 (converted)
Insulin receptor [16] = target: T2, Insulin receptor; assay: Inhibition of insulin-induced autophosphorylation of human insulin receptor expressed in CHO cells; format: cell-based
Method in brief: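 CHO cells transfected with the human insulin receptor gene, stimulated with insulin; the read-out is inhibition of receptor auto-phosphorylation.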

[17] = Intrinsic clearance in rat hepatocytes assessed per 10^6 cells; format: ADME, cell-based, Liver, Hepatocyte
[18] = Plasma clearance in Han Wistar rat at 4 umol/kg, iv and 10 umol/kg, po; format: ADME, organism-based; method in brief: as §2
[19] = Terminal half life in Beagle dog at 0.8 umol/kg, iv and 10 umol/kg, po; format: ADME, organism-based, Canis lupus familiaris; conditions: in vivo, read-out: beta t1/2 (converted); method in brief: as §1
[20] = Intrinsic clearance in mouse hepatocytes assessed per 10^6 cells; format: ADME, cell-based, Liver, Hepatocyte
[21] = Intrinsic clearance in human hepatocytes assessed per 10^6 cells; format: ADME, cell-based, Liver, Hepatocyte
[22] = Plasma clearance in nude mouse at 4 umol/kg, iv and 10 umol/kg, po; format: ADME, organism-based
[23] = Oral bioavailability in Beagle dog at 10 umol/kg; format: ADME, organism-based, Canis lupus familiaris; conditions: in vivo; method in brief: as §1
[24] = target: Mitogen-activated protein kinase 8 (Homo sapiens) (UniProt P45983); assay: Inhibition of JNK1 at 1 uM
Chain of Mitogen-activated protein kinase 8 (Homo sapiens) (P45983 whole entry): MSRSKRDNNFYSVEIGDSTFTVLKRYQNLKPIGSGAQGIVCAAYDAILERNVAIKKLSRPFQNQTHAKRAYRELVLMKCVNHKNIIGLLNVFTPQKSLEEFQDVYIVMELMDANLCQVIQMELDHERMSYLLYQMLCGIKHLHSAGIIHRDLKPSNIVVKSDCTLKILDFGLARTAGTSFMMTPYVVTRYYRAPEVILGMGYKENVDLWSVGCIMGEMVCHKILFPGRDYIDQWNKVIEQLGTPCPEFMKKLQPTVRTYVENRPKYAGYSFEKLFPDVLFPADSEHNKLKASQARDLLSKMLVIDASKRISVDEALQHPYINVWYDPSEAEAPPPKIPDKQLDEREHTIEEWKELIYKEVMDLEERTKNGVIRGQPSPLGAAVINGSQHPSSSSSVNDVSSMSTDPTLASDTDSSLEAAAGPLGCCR

T1 sequence (P08069 31-736 limits assumed): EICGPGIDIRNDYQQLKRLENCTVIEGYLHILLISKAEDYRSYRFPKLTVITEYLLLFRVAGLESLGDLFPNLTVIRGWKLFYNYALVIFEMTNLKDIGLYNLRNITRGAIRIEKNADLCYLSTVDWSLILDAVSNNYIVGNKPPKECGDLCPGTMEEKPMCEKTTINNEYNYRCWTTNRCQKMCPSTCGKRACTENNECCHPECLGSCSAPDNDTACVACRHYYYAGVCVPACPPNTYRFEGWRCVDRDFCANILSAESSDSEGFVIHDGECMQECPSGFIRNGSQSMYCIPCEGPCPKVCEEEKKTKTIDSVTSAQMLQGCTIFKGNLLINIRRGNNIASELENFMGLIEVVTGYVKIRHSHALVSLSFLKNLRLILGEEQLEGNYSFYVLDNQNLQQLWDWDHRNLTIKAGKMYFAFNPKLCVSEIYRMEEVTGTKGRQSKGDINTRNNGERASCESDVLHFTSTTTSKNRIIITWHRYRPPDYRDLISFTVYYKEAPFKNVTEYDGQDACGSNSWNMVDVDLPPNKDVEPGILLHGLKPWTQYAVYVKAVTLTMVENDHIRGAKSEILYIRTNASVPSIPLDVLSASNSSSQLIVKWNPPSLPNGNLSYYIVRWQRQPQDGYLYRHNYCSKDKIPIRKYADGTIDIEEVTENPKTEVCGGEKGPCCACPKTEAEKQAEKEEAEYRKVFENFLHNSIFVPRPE
T1 sequence (P08069 741-1367 limits assumed): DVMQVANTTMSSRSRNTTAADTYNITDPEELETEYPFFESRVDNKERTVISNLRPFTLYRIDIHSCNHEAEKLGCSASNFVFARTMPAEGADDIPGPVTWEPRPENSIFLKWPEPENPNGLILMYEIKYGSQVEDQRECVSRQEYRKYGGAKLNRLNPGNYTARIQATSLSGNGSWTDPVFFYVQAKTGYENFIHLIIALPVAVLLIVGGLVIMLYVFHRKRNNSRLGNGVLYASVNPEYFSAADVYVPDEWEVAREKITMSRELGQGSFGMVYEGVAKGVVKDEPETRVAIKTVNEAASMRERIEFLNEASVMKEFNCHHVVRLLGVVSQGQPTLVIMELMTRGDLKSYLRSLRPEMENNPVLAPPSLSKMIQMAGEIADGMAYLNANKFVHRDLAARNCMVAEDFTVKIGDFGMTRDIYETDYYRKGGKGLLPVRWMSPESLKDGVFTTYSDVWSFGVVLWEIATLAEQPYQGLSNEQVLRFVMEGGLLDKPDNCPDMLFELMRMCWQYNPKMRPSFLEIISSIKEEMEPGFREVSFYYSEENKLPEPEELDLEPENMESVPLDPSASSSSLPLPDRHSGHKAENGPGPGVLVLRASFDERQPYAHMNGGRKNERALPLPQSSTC
T2 sequence (P06213 28-758 limits assumed): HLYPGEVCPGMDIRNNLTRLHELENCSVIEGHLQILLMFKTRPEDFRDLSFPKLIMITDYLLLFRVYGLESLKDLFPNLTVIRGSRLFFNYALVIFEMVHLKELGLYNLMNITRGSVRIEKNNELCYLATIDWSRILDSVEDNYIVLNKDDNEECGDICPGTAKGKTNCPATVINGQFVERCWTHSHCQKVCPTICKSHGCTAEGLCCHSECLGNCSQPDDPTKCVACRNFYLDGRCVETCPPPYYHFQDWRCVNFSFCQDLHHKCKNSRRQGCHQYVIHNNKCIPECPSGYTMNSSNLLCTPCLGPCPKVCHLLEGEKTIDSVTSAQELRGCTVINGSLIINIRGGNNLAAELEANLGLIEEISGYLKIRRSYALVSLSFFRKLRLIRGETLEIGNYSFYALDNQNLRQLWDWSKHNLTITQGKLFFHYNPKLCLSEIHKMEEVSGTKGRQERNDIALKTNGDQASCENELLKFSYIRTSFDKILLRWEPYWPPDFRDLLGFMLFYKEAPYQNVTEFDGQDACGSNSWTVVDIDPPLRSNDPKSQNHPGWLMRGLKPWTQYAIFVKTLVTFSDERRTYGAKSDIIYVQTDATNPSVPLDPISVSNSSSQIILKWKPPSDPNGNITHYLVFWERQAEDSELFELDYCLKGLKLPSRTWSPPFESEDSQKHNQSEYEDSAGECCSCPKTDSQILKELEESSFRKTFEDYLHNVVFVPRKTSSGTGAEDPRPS
T2 sequence (P06213 763-1382 limits assumed): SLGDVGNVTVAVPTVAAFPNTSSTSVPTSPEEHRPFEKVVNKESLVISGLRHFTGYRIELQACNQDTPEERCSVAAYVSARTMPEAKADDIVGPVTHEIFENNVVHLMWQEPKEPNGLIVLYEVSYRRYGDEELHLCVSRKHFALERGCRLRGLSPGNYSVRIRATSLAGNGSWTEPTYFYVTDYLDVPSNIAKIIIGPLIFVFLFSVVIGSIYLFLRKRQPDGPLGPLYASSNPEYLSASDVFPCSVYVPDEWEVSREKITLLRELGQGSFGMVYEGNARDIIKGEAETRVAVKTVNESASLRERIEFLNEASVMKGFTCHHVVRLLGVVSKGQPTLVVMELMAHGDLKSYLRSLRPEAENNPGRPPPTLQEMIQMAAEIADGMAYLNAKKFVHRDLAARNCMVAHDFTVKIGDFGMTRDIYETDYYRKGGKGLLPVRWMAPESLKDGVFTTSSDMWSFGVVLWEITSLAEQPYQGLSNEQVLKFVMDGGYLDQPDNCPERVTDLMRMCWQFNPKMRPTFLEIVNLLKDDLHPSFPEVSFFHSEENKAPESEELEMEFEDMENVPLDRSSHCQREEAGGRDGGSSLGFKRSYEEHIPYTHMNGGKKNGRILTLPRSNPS
Chain of Mitogen-activated protein kinase 9 (Homo sapiens) (P45984 whole entry, looked up): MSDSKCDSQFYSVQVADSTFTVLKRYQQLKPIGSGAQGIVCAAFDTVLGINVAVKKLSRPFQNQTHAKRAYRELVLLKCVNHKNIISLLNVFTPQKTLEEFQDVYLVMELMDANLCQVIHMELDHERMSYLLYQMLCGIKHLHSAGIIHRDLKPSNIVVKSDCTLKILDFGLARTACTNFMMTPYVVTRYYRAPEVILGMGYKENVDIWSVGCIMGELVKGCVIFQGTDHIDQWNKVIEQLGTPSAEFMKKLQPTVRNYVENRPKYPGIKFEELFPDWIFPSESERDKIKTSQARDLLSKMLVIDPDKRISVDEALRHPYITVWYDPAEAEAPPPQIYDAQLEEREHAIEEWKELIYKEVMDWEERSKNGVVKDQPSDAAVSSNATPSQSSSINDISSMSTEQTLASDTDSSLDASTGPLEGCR

`COc1cc(N2CCN(C(C)=O)CC2)ccc1Nc1ncc(F)c(-c2cnc3ccccn23)n1` gave an IC50 [1] of 2700 nM, an IC50 [2] of 89 nM and an IC50 [3] of 130 nM.

`COc1cc(N2CCN(C(C)=O)CC2)ccc1Nc1ncc(C(F)(F)F)c(-c2cnc3ccccn23)n1` showed an IC50 [1] of 16000 nM.

For `CC(=O)N1CCN(c2ccc(Nc3nccc(-c4cnc5ccccn45)n3)cc2)CC1`, the IC50 [1] was 78 nM and the IC50 [2] was 270 nM.

For `COc1cc(N2CCN(C(C)=O)CC2)ccc1Nc1ncc(C)c(-c2cnc3ccccn23)n1`, the IC50 [1] was 10000 nM and the IC50 [3] was 92 nM.

`COc1cc(N2CCN(C(C)=O)CC2)ccc1Nc1nccc(-c2cnc3ccccn23)n1` gave an IC50 [1] greater than 100000 nM, an IC50 [2] of 450 nM and an IC50 [3] of 1340 nM.

Work on `COc1cc(N2CCN(C(C)=O)CC2)ccc1Nc1ncc(C#N)c(-c2cnc3ccccn23)n1` yielded an IC50 [1] of 27000 nM and an IC50 [3] of 170 nM.

Work on `COc1cc(N2CCN(C(C)=O)CC2)ccc1Nc1ncc(Cl)c(-c2cnc3ccccn23)n1` yielded a Vd [4] of 1.9 L/kg, an IC50 [1] of 1100 nM and a half-life [5] of 4.6 h. The bioavailability [6] was 49%, the inhibition [7] was greater than 80% and the IC50 (Insulin receptor [8]) was 9 nM. It also gave a hepatocyte CLint [9] of 6.7 µL/min/1e6 cells, a Vd [10] of 0.8 L/kg and a clearance [11] of 4.7 mL/min/kg. It also gave a bioavailability [12] of 36%, an inhibition [13] greater than 80% and a Vd [14] of 0.7 L/kg. For the same compound, the half-life [15] was 0.9 h, the IC50 (Insulin receptor [16]) was 12 nM and the hepatocyte CLint [17] was 15 µL/min/1e6 cells. For the same compound, the clearance [18] was 6.5 mL/min/kg, the half-life [19] was 5.5 h and the hepatocyte CLint [20] was 32 µL/min/1e6 cells. It also gave a hepatocyte CLint [21] of 6.9 µL/min/1e6 cells, a clearance [22] of 15 mL/min/kg and a bioavailability [23] of 30%. It also gave an inhibition [24] greater than 80%.

In the case of `COc1cc(N2CCN(C(C)=O)CC2)ccc1Nc1ncc(Br)c(-c2cnc3ccccn23)n1`, the IC50 [1] is reported as 1100 nM, the IC50 [2] is reported as 3 nM and the IC50 [3] is reported as 9 nM.

In the case of `NS(=O)(=O)c1ccc(Nc2nccc(-c3cnc4ccccn34)n2)cc1`, the IC50 [1] is reported as 1 nM and the IC50 [2] is reported as 1260 nM.

Work on `COc1cc(N2CCN(C(C)=O)CC2)ccc1Nc1ncc(OC)c(-c2cnc3ccccn23)n1` yielded an IC50 [1] of 53000 nM and an IC50 [3] of 190 nM.
